Here are results for eleven compounds from article PMC6777294 (ACS Omega, 2019).

Like-named read-outs stand apart in the source and are kept apart here. Bounds are passed on as bounds.

As a reminder, the IC50 is the concentration that gives 50% inhibition. What is called Ki is a dissociation constant, usually derived from enzyme kinetics or from competition with a known ligand. Read a low Ki as higher affinity.

One assay relates to rat MAO enzyme. The conditions noted are these: cited from earlier work.
The target in assay [1] is T1, hMAO-A (Homo sapiens, UniProt P21397).
T1 sequence (P21397 1-527): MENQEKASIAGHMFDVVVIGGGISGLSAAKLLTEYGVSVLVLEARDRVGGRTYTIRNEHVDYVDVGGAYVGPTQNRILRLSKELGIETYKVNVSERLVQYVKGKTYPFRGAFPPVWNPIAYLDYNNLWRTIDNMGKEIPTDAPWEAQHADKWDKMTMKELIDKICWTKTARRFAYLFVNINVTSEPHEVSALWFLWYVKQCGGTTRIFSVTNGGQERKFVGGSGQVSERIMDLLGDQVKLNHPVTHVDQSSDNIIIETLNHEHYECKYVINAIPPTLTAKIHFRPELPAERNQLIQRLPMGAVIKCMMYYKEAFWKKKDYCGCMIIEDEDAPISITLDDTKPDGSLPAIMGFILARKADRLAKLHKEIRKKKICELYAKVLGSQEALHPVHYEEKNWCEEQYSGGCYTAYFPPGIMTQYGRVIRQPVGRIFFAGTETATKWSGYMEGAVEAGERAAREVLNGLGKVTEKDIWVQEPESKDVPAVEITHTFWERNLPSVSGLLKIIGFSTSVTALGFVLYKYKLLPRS
The assay can be described thus: biochemical. To be noted: Table 2; for IC50: IC50 (μM) hMAO-A (n = 3), log dose inhibition curve, mean ± SD of triplicate; for SI (selective index): ratio of hMAO-B IC50/hMAO-A IC50.

The target in assay [2] is T2, hMAO-B (Homo sapiens, UniProt P27338).
T2 sequence (P27338 1-520): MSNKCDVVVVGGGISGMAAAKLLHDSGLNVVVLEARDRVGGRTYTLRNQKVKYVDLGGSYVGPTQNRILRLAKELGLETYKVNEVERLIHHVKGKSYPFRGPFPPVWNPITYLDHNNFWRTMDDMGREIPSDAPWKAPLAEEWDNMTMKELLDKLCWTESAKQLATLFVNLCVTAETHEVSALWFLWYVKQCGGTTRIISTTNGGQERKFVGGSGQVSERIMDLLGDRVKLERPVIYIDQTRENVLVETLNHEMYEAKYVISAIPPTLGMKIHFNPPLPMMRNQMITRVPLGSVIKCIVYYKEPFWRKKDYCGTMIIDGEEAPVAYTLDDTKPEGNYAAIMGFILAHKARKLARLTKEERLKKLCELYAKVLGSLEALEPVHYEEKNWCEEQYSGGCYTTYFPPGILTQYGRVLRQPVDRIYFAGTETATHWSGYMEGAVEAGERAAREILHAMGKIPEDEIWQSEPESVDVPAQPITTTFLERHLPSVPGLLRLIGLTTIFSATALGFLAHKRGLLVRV
The assay can be described thus: In vitro human MAO inhibitory assay. In kind it is biochemical.

Assay [3] has as its target T1, hMAO-A. Briefly: Enzyme kinetics of hMAO-A inhibition. To be noted: for inhibition type: hMAO-A, determined by Lineweaver–Burk plot. In kind it is biochemical. The method, boiled down: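 hMAO-A activity was measured with the chemiluminescent MAO-Glo kit assay. Reactions ran at three MAO substrate concentrations (320, 160 and 80 μM), with or without test compound. Michaelis–Menten and Lineweaver–Burk plots gave Km, Vmax and inhibition mode. Ki came from secondary plots: Kic for inhibitor binding free enzyme, Kiu for binding the enzyme–substrate complex.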

In a further assay the target is mouse liver MAO enzyme. To be noted: cited from earlier work.
In assay [4] the target is T2, hMAO-B. Briefly: Enzyme kinetics of hMAO-B inhibition. In kind it is biochemical. In short, it runs like this: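 For hMAO-B, chemiluminescent MAO-Glo kit reactions were set up at three MAO substrate levels (32, 16 and 8 μM), with or without test compound. Inhibition mode, Km and Vmax were read from Michaelis–Menten and Lineweaver–Burk plots. Secondary plots gave Ki: Kic for inhibitor binding free enzyme, Kiu for binding the enzyme–substrate complex.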

Assay [5] has as its target T1, hMAO-A. To be noted: data reproduced from recent publication ref 32; cited from earlier work.

In the case of `O=C1c2cccc(O)c2C(=O)c2c(O)cccc21` [1,8-dihydroxyanthraquinone], in the assay with rat MAO enzyme, the “activity against rat MAO enzyme” value was “inactive”.

For the compound `Cc1cc(O)c2c(c1)C(=O)c1cccc(O)c1C2=O` [Compound 1, chrysophanol], the IC50 against hMAO-A [1] and against hMAO-B [2] was above 400 µM throughout. Moreover, the “activity against rat MAO enzyme” value with rat MAO enzyme was “inactive”.

Take `COc1cc(O)c2c(c1)C(=O)c1cc(C)cc(O)c1C2=O` [Compound 2, physcion]: the IC50 against hMAO-A [1] and on hMAO-B [2] was above 400 µM each time. For the same compound, the “activity against rat MAO enzyme” value in the assay with rat MAO enzyme is “inactive”.

As for `COc1c(O)c(C)cc2c1C(=O)c1c(O)cccc1C2=O` [Compound 4, obtusifolin], the values for the IC50 against hMAO-A [1] and against hMAO-B [2] were 31.8 ± 0.6 µM and above 400 µM, respectively.

As to `COc1c(O)cc2c(c1O)C(=O)c1c(cc(C)c(O)c1OC)C2=O` [Compound 5, aurantio-obtusin], on hMAO-A [1], the IC50 turned out to be 27.2 ± 0.85 µM and the “SI (selective index)” value is 6.40. For the same compound, on hMAO-B [2], 174 ± 1.86 µM corresponded to half-maximal inhibition (IC50).

`COc1cc2c(c(OC)c1OC)C(=O)c1c(cc(C)c(O)c1OC)C2=O` [Compound 6, chryso-obtusin]: the IC50 against hMAO-A [1] is 328 ± 10.2 µM; against hMAO-B [2], above 400 µM.

On to `O=C1c2cccc(O)c2C(=O)c2c(O)cc(CO)cc21` [Compound 9, aloe-emodin], for which the values for the IC50 against hMAO-A [1] and at hMAO-B [2] were 2.47 ± 0.14 µM and above 400 µM, respectively. The compound further showed a Ki on hMAO-A [3] of 0.5 µM. Moreover, the inhibition type entry at hMAO-A [3] was “competitive”. The “activity against rat MAO enzyme” value in the assay on rat MAO enzyme was “inactive”.

With `Cc1cc(O)c2c(c1)C(=O)c1cc(O)cc(O)c1C2=O` [Compound 10, emodin], the IC50 on hMAO-A [1] was 23.3 ± 1.46 µM; at hMAO-B [2], 54.7 ± 0.74 µM; at mouse liver MAO enzyme it was 37 µM. Further, the “activity against rat MAO enzyme” value with rat MAO enzyme was “inactive”.

Take `COc1cc(O)cc2c1C(=O)c1c(O)cc(C)cc1C2=O` [Compound 12, questin]: the IC50 against hMAO-A [1] turned out to be 0.17 ± 0.01 µM; against hMAO-B [2], 10.6 ± 0.28 µM. The results for the Ki on hMAO-A [3] and on hMAO-B [4] were 0.13 µM and 4.14 µM, respectively. Further, the inhibition type result on hMAO-A [3] is reported as “competitive”; against hMAO-B [4] (hMAO-B, determined by Lineweaver–Burk plot) it was “competitive”.

As for `COc1cc(O)c2c(O)c3c(=O)cc(C)oc3cc2c1` [Compound 13, rubrofusarin], at hMAO-A [1], the “SI (selective index)” value came to 15.49. In addition, the IC50 at hMAO-B [2] came to 91.4 ± 1.31 µM. On hMAO-A [5], the “Kiu (binding constant of inhibitor with enzyme–substrate complex)” value is 4.22 and the inhibition type entry is recorded as “mixed-type”.

As to `O=C(O)c1cc(O)c2c(c1)C(=O)c1cccc(O)c1C2=O` [rhein], the “activity against rat MAO enzyme” value with rat MAO enzyme is “inactive”.
